Reference: ChEMBL document CHEMBL1123005, “1-Azacycloalkyl-1,4-benzodiazepin-2-ones with antianxiety-antidepressant actions” (J Med Chem, 1985)
Calls of active or inactive are those of the source. No cut-off for these calls is given here.

How the values were obtained:
Rattus norvegicus [1] = species on record: Rattus norvegicus; assay: Inhibitory activity against uptake of [3H]norepinephrine into rat brain synaptosomes.; format: functional
In short: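 P2 synaptosomes from male Wistar rat cerebral cortex incubated with [3H]norepinephrine at 37 °C for 20 min, with compound at 5-6 concentrations. Stopped by Krebs-Henseleit dilution and glass-fibre filtration, then scintillation counting. IC50 taken as the concentration giving 50% uptake inhibition.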

[2] = target: GABA-A receptor; anion channel (Rattus norvegicus) (UniProt O09028+P15431+P18506+P18508+P19969+P20236+P23574+P23576+P28471+P28473+P30191+P62813+P63079+P63138+Q91ZM7+Q9ES14); assay: Binding constant was determined by displacing potential to [3H]-diazepam binding in cerebral cortex homogenates of rat; format: tissue-based
In short: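 Wistar rat cerebral cortex homogenate incubated with compound and 2 nM [3H]diazepam at 0 °C for 60 min. Bound label trapped on glass filters and counted by scintillation. Ki = IC50/(1 + L/Kd).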

Mus musculus [3] = assay: Effective dose against pentylenetetrazole intoxicity in mice administered orally; format: functional
Mus musculus [4] = assay: Effective dose against tetrabenazine induced ptosis in mice administered orally; format: functional; settings: Mus musculus, po; read-out: ED50
In short: (§1)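 Male DS mice, 20-27 g, groups of five. Compound given po or sc in saline or gum arabic at 0.1 mL/10 g. Tetrabenazine 50 mg/kg sc given 1, 4 or 24 h later. Ptosis scored 1-4 at 1 h after TBZ, with ridit transformation. Dose for 50% prevention by regression.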

Mus musculus [5] = assay: Effective dose against tetrabenazine induced ptosis in mice administered subcutaneously; format: functional; settings: sc; in short: as §1
[6] = Acute toxicity was measured in mice after peroral administration; format: organism-based; settings: mouse, in vivo, po
In short: (§2)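 Male DS mice, 20-26 g, given compound orally; mortality checked the day after treatment in groups of 10. LD50 by probit method, or by up-and-down method of Brownlee et al. (n = 5) where estimated.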

Mus musculus [7] = assay: Effective dose against pentylenetetrazole intoxicity in mice administered orally; NE = no effect at 200 mg/kg; format: functional, organism-based; set-up: dose 200 mg/kg
Rattus norvegicus [8] = assay: Percent inhibition against anticonflict effect in rats when administered through oral route; at 32 mg/kg; format: functional
In short: (§3)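 Wistar rats in groups of 5-8, Geller-Seifter conflict procedure. Rats trained to lever-press for food on a variable-interval 60-s schedule. Oral dosing. A dose counted positive when shocks exceeded 12 or shock ratio exceeded 4 over four consecutive tone periods. ED50 with 95% limits by probit.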

Mus musculus [9] = assay: Effective dose against pentylenetetrazole intoxicity in mice administered through subcutaneous route; NE = no effect at 10 mg/kg; format: functional, organism-based; set-up: dose 10 mg/kg
Mus musculus [10] = assay: Percent inhibition against tetrabenazine induced ptosis in mice administered orally at 100 mg/kg; format: functional; settings: route oral; in short: as §1
Mus musculus [11] = assay: Percent inhibition against tetrabenazine induced ptosis in mice administered subcutaneously at 50 mg/kg; format: functional; settings: sc, route subcutaneous; in short: as §1
Mus musculus [12] = assay: Percent inhibition against tetrabenazine induced ptosis in mice administered orally at 50 mg/kg; format: functional; settings: route oral; in short: as §1
Rattus norvegicus [13] = assay: Effective dose was evaluated by their anticonflict effect in rats when administered through oral route; format: functional; in short: as §3
Mus musculus [14] = assay: Effective dose against pentylenetetrazole intoxicity in mice administered through subcutaneous route; format: functional; settings: sc
[15] = Acute toxicity was measured in mice after peroral administration (805-1213); format: organism-based; settings: mouse, in vivo, po; in short: as §2
Rattus norvegicus [16] = assay: Percent inhibition was evaluated by their anticonflict effect in rats when administered through oral route at 32 mg/kg; format: functional; in short: as §3
Mus musculus [17] = assay: Effective dose against pentylenetetrazole intoxicity in mice administered subcutaneously; NE= no effect at 100 mg/kg; format: functional, organism-based; set-up: dose 100 mg/kg
Mus musculus [18] = assay: Effective dose against pentylenetetrazole intoxicity in mice administered orally; NE= no effect at 50 mg/kg; format: functional, organism-based; set-up: dose 50 mg/kg
Mus musculus [19] = assay: Effective dose against tetrabenazine induced ptosis in mice administered subcutaneously; NE= no effect at 50 mg/kg; format: functional, organism-based; set-up: dose 50 mg/kg; in short: as §1
Mus musculus [20] = assay: Effective dose against pentylenetetrazole intoxicity in mice administered through subcutaneous route;NE = no effect at 20 mg/kg; format: functional, organism-based; set-up: dose 20 mg/kg
Rattus norvegicus [21] = assay: Effective dose against anticonflict effect in rats when administered through oral route; format: functional; in short: as §3
Mus musculus [22] = assay: Percent inhibition against tetrabenazine induced ptosis in mice administered subcutaneously 50 mg/kg; format: functional; settings: sc, route subcutaneous; in short: as §1
Mus musculus [23] = assay: Effective dose against pentylenetetrazole intoxicity in mice administered orally;NE = no effect at 50 mg/kg; format: functional, organism-based; set-up: dose 50 mg/kg
Mus musculus [24] = assay: Effective dose against pentylenetetrazole intoxicity in mice administered through subcutaneous route;NE = no effect at 10 mg/kg; format: functional, organism-based; set-up: dose 10 mg/kg
Mus musculus [25] = assay: Percent Inhibition against pentylenetetrazole intoxicity in mice administered orally at 50 mg/kg; format: functional; settings: route oral
Mus musculus [26] = assay: Effective dose against pentylenetetrazole intoxicity in mice administered through subcutaneous route;NE= no effect at 10 mg/kg; format: functional, organism-based; set-up: dose 10 mg/kg
[27] = Mus musculus, po, read-out: ED50

Row | SMILES | IC50 (Rattus norvegicus [1]) | K2 [2] | ED50 (Mus musculus [3]; [27]) | ED50 (Mus musculus [4]) | ED50 (Mus musculus [5]) | further results
1 | O=C1CN=C(c2ccccc2Cl)c2cc(Cl)ccc2N1C1CCNCC1 | 562 nM | 0.017 µM | 12.9 mg/kg | 9.59 mg/kg | 9.94 mg/kg | 
2 | CN1CCC(N2C(=O)CN=C(c3ccccc3Cl)c3cc(F)ccc32)CC1 |  | 0.014 µM | 5.2 mg/kg | 59.3 mg/kg |  | 
3 | O=C1CN=C(c2ccccc2)c2ccccc2N1C1CCNCC1 | 29 nM | 1.3 µM |  | 0.26 mg/kg | 0.06 mg/kg | LD50 [6]: 1240 mg/kg; ED50 (Mus musculus [7]): inactive; inhibition in vivo at 32 mg/kg (Rattus norvegicus [8]): 20%; ED50 (Mus musculus [9]): inactive
4 | CN1CCCC(N2C(=O)CN=C(c3ccccc3Cl)c3cc(Cl)ccc32)C1 (centres undefined) |  | 0.016 µM | 12 mg/kg |  |  | inhibition in vivo at 100 mg/kg (Mus musculus [10]): 21%
5 | CCOC(=O)N1CCC(N2C(=O)CN=C(c3ccccc3Cl)c3cc(Cl)ccc32)CC1 |  | 0.02 µM | 1.95 mg/kg |  |  | inhibition in vivo at 50 mg/kg (Mus musculus [11]): 16%
6 | O=C1CN=C(c2ccccc2F)c2cc(Cl)ccc2N1C1CCN(Cc2ccccc2)C1 (centres undefined) |  | 0.27 µM | 1.52 mg/kg |  |  | inhibition in vivo at 50 mg/kg (Mus musculus [12]): 58%
7 | O=C1CN=C(c2ccccc2Cl)c2cc(F)ccc2N1C1CCNCC1 | 877 nM | 0.012 µM | 29.4 mg/kg | 13.5 mg/kg |  | 
8 | CN(C)CCCN1c2ccccc2CCc2ccccc21 [IMIPRAMINE] | 85 nM |  |  | 2.14 mg/kg | 0.8 mg/kg | 
9 | CN1CCC(N2C(=O)CN=C(c3ccccc3F)c3cc(Br)ccc32)CC1 |  | 0.049 µM | 1.61 mg/kg | 3.85 mg/kg | 2.45 mg/kg | ED50 (Rattus norvegicus [13]): 1.23 mg/kg; ED50 (Mus musculus [14]): 0.79 mg/kg
10 | O=C1CN=C(c2ccccc2F)c2cc(F)ccc2N1C1CCNCC1 | 79 nM | 0.15 µM | 32.1 mg/kg | 0.38 mg/kg |  | ED50 (Mus musculus [3]): 27.55 mg/kg; LD50 [15]: 939 mg/kg; inhibition in vivo at 32 mg/kg (Rattus norvegicus [16]): 50%
11 | CN1CCC(N2C(=O)C(O)N=C(c3ccccc3F)c3cc(Cl)ccc32)CC1 (centres undefined) |  | 0.074 µM | 2.41 mg/kg | 9.79 mg/kg |  | 
12 | O=C1CN=C(c2ccccc2Cl)c2cc(Cl)ccc2N1C1CCCNC1 (centres undefined) |  | 0.013 µM | 16.2 mg/kg |  |  | inhibition in vivo at 50 mg/kg (Mus musculus [12]): 57%
13 | CN1CCC(N2C(=O)CN=C(c3ccccc3F)c3ccc(Cl)cc32)CC1 |  | 0.69 µM |  |  |  | inhibition in vivo at 50 mg/kg (Mus musculus [11]): 34%; ED50 (Mus musculus [17]): inactive; ED50 (Mus musculus [18]): inactive
14 | CN1CCC(N2C(=O)CN=C(c3ccccc3F)c3ccc(C(F)(F)F)cc32)CC1 |  | 17 µM |  |  |  | ED50 (Mus musculus [19]): inactive; ED50 (Mus musculus [20]): inactive
15 | O=C1CN=C(c2ccccc2F)c2cc(Br)ccc2N1C1CCNCC1 | 288 nM | 0.033 µM | 2.7 mg/kg | 5.37 mg/kg |  | ED50 (Rattus norvegicus [21]): 4.54 mg/kg
16 | CN1CCC(N2C(=O)CN=C(c3ccccc3F)c3cc(Cl)c(Cl)cc32)CC1 |  | 0.8 µM |  |  |  | inhibition in vivo at 50 mg/kg (Mus musculus [22]): 64%; ED50 (Mus musculus [23]): inactive; ED50 (Mus musculus [9]): inactive
17 | CN1CCC(N2C(=O)CN=C(c3cccc(Cl)c3)c3cc(Cl)ccc32)CC1 |  | 23 µM |  |  | 19.3 mg/kg | ED50 (Mus musculus [24]): inactive
18 | CN1CCC(N2C(=O)CN=C(c3ccccc3F)c3cc(F)ccc32)CC1 | 53700 nM |  |  | 1.62 mg/kg | 0.27 mg/kg | ED50 (Rattus norvegicus [13]): 11.4 mg/kg; ED50 (Mus musculus [14]): 26.9 mg/kg
19 | CN1CCC(N2C(=O)CN=C(c3ccccc3F)c3cccc(Cl)c32)CC1 |  | 4.7 µM |  |  | 2.66 mg/kg | ED50 (Mus musculus [9]): inactive
20 | CN1CCC(N2C(=O)CN=C(c3ccccc3F)c3ccccc32)CC1 |  | 0.2 µM |  |  | 0.21 mg/kg | inhibition in vivo at 50 mg/kg (Mus musculus [25]): 37.5%
21 | CN1CCC(N2C(=O)CN=C(c3ccccc3F)c3cc(N(C)C)ccc32)CC1 |  | 8.3 µM |  |  | 0.7 mg/kg | ED50 (Mus musculus [26]): inactive
